Measurements taken from ChEMBL document CHEMBL3603824, “Evaluation of spiropiperidine hydantoins as a novel class of antimalarial agents” (Bioorg Med Chem, 2015).
Activity calls are given as the source filed them. The rule behind the calls is not given here.

What was measured:
Plasmodium falciparum [1] = experiment: Antimalarial activity against chloroquine-sensitive Plasmodium falciparum 3D7 infected in human erythrocytes assessed as inhibition of parasite growth after 72 hrs by SYBR Green I method; assay type: functional, organism-based; conditions: 3D7, 72 h
Method in brief: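 P. falciparum 3D7 grown in human erythrocytes (2% hematocrit) in RPMI1640 with Hepes, hypoxanthine, glucose, bicarbonate and Albumax I under 5% CO2/5% O2/90% N2. 10 mM DMSO stocks, 3-fold serial dilutions. Quadruplicate wells at 0.5% parasitemia, 0.1% DMSO final, 72 h at 37 °C. SYBR Green I lysis buffer added, 1 h dark, fluorescence 497/520. IC50 by four-parameter logistic fit.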

HepG2 = experiment: Cytotoxicity against human HepG2 cells assessed as inhibition of cell viability after 72 hrs by PrestoBlue Cell Viability Reagent based assay; conditions: HepG2, 72 h
Method in brief: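 HepG2 kept in DMEM with 10% FBS and L-glutamine on poly-D-lysine at 37 °C, 5% CO2. Seeded 10,000 cells/well, allowed to adhere at least 4 h, then exposed to compound for 72 h. PrestoBlue added for 30 min at 37 °C, fluorescence Ex 560/Em 590 nm. IC50 by nonlinear regression.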

[2] = Selectivity index, ratio of IC50 for human HepG2 cells to IC50 for chloroquine-sensitive Plasmodium falciparum 3D7 infected in human erythrocytes; assay type: toxicity, cell-based; conditions: read-out: Ratio IC50
[3] = target: Beta-secretase 1 (Homo sapiens) (UniProt P56817); experiment: Inhibition of human recombinant BACE1 using Mca-SEVNLDAEFRK(Dnp)RR-NH2 as substrate up to 10 uM by FRET assay
Method in brief: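 Recombinant human BACE1 at 20 ng/µl, activated 15 min at RT in 100 mM sodium acetate pH 4.0. FRET substrate added at 20 uM final. Run 60 min at RT, time-resolved fluorescence Ex/Em 360/460 nm. IC50 by nonlinear regression.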

[4] = target: Cathepsin D (Homo sapiens) (UniProt P07339); experiment: Inhibition of human recombinant cathepsin D using Mca-PLGL-Dpa-AR-NH2 as substrate up to 10 uM by FRET assay
Method in brief: (§1)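 Recombinant human cathepsin D at 20 ng/µl and cathepsin E at 1 ng/µl, each activated 30 min at RT in 0.1 M NaOAc, 0.2 M NaCl, pH 3.5. FRET substrate added at 20 uM final. Run 60 min at RT, time-resolved fluorescence Ex/Em 360/460 nm. IC50 by nonlinear regression.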

[5] = target: T1, Cathepsin E (Homo sapiens) (UniProt P14091); experiment: Inhibition of human recombinant cathepsin E using Mca-PLGL-Dpa-AR-NH2 as substrate up to 10 uM by FRET assay; method in brief: as §1
T1 sequence (whole entry): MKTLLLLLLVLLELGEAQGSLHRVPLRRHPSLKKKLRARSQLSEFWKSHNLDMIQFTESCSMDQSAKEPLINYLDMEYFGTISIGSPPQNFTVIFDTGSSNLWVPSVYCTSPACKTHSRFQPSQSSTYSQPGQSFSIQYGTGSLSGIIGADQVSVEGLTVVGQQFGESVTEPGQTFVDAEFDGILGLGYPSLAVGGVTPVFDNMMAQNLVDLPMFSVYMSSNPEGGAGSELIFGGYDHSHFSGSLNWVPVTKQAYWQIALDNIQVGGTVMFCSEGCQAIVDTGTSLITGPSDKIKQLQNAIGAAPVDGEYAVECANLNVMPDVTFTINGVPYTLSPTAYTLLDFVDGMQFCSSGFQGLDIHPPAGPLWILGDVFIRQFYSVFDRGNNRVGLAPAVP

Plasmodium [6] = experiment: Inhibition of Plasmodium plamepsin 2 using EDANS-CO-CH2-CH2-CO-ALERMFLSFP-Dap(DABCYL)OH as substrate up to 10 uM after 60 mins by fluorescence assay
Method in brief: (§2)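 Recombinant PM-2 or PM-4, purified and activated at 0.3 mg/ml in pH 4.5 citrate, 0.1% Tween-20, 50 mM DTT for 40 min at RT. Then diluted in 50 mM sodium acetate pH 4.7, 0.01% Tween-20. Serially diluted compounds added, followed by peptide substrate at 20 μM final. Run 60 min at RT, fluorescence Ex/Em 360/535 nm. IC50 derived from the curve.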

Plasmodium [7] = experiment: Inhibition of Plasmodium plamepsin 4 using EDANS-CO-CH2-CH2-CO-ALERMFLSFP-Dap(DABCYL)OH as substrate up to 10 uM after 60 mins by fluorescence assay; method in brief: as §2
Plasmodium falciparum [8] = experiment: Antimalarial activity against multidrug-resistant Plasmodium falciparum Dd2 infected in human erythrocytes assessed as inhibition of parasite growth after 72 hrs by SYBR Green I method; assay type: functional, organism-based; conditions: Dd2, 72 h
Method in brief: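 SYBR Green I growth assay in human erythrocytes. DMSO stocks (10 mM), 3-fold serial dilutions, then diluted 500-fold into medium and added in quadruplicate. Final conditions: 2% hematocrit, 0.5% parasitemia, 0.1% DMSO. Incubated 72 h at 37 °C. Lysis buffer with SYBR Green I added, 1 h at room temperature in the dark. Fluorescence read at 497/520 nm. IC50 from four-parameter logistic nonlinear regression.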

Liver = experiment: Half-life in mouse liver microsomes at 1 uM by LC-MS/MS analysis; assay type: ADME
Method in brief: (§3)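 Compound at 1 μM with liver microsomes (mouse, rat or human), 1.2 mM NADPH, 3.3 mM MgCl2, 100 mM potassium phosphate pH 7.4, at 37 °C. Aliquots taken at 0, 5, 10, 20 and 30 min and quenched in ice-cold acetonitrile with internal standard. Centrifuged supernatant run by LC-MS/MS. Half-life from analyte/internal standard peak-area ratios.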

Liver microsome [9] = experiment: Half-life in rat liver microsomes at 1 uM by LC-MS/MS analysis; assay type: ADME; method in brief: as §3
Liver microsome [10] = experiment: Half-life in human liver microsomes at 1 uM by LC-MS/MS analysis; assay type: ADME; method in brief: as §3
[11] = Half-life in Sprague-Dawley rat at 1 mg/kg, iv and 5 mg/kg, po by LC-MS analysis; assay type: ADME, organism-based; conditions: in vivo
Rattus norvegicus [12] = experiment: Volume of distribution in Sprague-Dawley rat at 1 mg/kg, iv and 5 mg/kg, po by LC-MS analysis; assay type: ADME, organism-based; conditions: in vivo
Rattus norvegicus [13] = experiment: Oral bioavailability in Sprague-Dawley rat at 5 mg/kg by LC-MS analysis; assay type: ADME, organism-based; conditions: in vivo

Chain of Cathepsin D (Homo sapiens) (P07339 65-162 limits assumed): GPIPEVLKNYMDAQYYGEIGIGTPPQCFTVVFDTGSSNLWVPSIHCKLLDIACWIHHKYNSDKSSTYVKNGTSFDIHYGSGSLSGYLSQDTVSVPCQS
Chain of Cathepsin D (Homo sapiens) (P07339 169-412 limits assumed): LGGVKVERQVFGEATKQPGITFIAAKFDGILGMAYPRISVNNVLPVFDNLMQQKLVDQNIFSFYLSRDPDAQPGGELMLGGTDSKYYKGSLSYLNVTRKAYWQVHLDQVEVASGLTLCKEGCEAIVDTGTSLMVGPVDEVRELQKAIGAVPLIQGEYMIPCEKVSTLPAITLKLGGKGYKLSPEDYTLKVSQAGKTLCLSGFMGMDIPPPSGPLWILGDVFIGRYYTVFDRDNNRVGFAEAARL
Chain of Beta-secretase 1 (Homo sapiens) (P56817 whole entry): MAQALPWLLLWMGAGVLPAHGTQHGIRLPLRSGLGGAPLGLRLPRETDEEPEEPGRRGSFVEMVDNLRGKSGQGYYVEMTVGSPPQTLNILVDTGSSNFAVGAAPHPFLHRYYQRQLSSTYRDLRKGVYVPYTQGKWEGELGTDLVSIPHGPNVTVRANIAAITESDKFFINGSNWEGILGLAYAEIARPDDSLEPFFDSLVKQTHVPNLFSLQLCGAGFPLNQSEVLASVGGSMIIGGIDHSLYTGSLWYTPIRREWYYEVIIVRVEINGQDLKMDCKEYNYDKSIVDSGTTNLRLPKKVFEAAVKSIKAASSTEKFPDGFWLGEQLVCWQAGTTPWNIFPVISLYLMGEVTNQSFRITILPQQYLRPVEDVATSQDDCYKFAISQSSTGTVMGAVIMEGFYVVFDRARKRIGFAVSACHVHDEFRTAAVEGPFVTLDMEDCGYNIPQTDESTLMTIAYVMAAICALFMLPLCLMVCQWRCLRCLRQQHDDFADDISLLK

Compound `CCN1C(=O)N(CCC(C)C)C2(CCN(Cc3cccc4cc[nH]c34)CC2)C1=O` has an IC50 (Plasmodium falciparum [1]) of 3400 nM.
With `CCN1C(=O)N(CCC(C)C)C2(CCN(Cc3ccccc3O)CC2)C1=O` the IC50 (Plasmodium falciparum [1]) was 1100 nM.
With `CCN1C(=O)N(CCC(C)C)C2(CCN(Cc3cc(Cl)cnc3N)CC2)C1=O` the IC50 (Plasmodium falciparum [1]) was > 10000 nM.
`CCN1C(=O)N(CCC(C)C)C2(CCN(Cc3c(O)ccc(Cl)c3Cl)CC2)C1=O` showed an IC50 (Plasmodium falciparum [1]) of 280 nM.
`CC(C)CCN1C(=O)N(Cc2cccnc2)C(=O)C12CCN(Cc1cc(Cl)ccc1O)CC2` gave an IC50 (Plasmodium falciparum [1]) of 840 nM.
Work on `CCN1C(=O)N(Cc2ccc(C#N)cc2)C2(CCN(Cc3cc(Cl)ccc3O)CC2)C1=O` yielded an IC50 (Plasmodium falciparum [1]) of 1500 nM.
For `CCN1C(=O)N(CCC(C)C)C2(CCN(Cc3cccnc3N)CC2)C1=O`, the IC50 (Plasmodium falciparum [1]) was > 10000 nM.
In the case of `CCN1C(=O)N(CCC(C)C)C2(CCN(Cc3cc(Br)ccc3O)CC2)C1=O`, the IC50 (Plasmodium falciparum [1]) is reported as 210 nM.
In the case of `CCN1C(=O)N(CCC(C)C)C2(CCN(C(=O)c3cc(Cl)ccc3O)CC2)C1=O`, the IC50 (Plasmodium falciparum [1]) is reported as > 10000 nM.
With `CCN1C(=O)N(c2ccccc2)C2(CCN(Cc3cc(Cl)ccc3O)CC2)C1=O` the IC50 (Plasmodium falciparum [1]) was 3600 nM.
Work on `CCN1C(=O)N(CCC(C)C)C2(CCN(Cc3cc(Cl)cc(Cl)c3O)CC2)C1=O` yielded an IC50 (Plasmodium falciparum [1]) of 460 nM.
For `CCN1C(=O)N(CCC(C)C)C2(CCN(Cc3ccc(OC)cc3O)CC2)C1=O`, the IC50 (Plasmodium falciparum [1]) was 940 nM.
In the case of `CCN1C(=O)N(Cc2ccc(C(F)(F)F)cc2)C2(CCN(Cc3cc(Cl)ccc3O)CC2)C1=O`, the IC50 (Plasmodium falciparum [1]) is reported as 230 nM.
With `CCN1C(=O)N(CCC(C)C)C2(CCN(Cc3cccc(Cl)c3O)CC2)C1=O` the IC50 (Plasmodium falciparum [1]) was 1100 nM.
Work on `CCN1C(=O)N(CCc2ccccc2)C2(CCN(Cc3cc(Cl)ccc3O)CC2)C1=O` yielded an IC50 (Plasmodium falciparum [1]) of 290 nM.
For `CCN1C(=O)N(CC)C2(CCN(Cc3cc(Cl)ccc3O)CC2)C1=O`, the IC50 (Plasmodium falciparum [1]) was 6700 nM.
With `CCN1C(=O)N(CCC(C)C)C2(CCN(Cc3cc(O)cc(Cl)c3)CC2)C1=O` the IC50 (Plasmodium falciparum [1]) was 760 nM.
In the case of `CCN1C(=O)N(CCC(C)C)C2(CCN(Cc3cc(F)ccc3O)CC2)C1=O`, the IC50 (Plasmodium falciparum [1]) is reported as 1400 nM.
For `CC(C)CCN1C(=O)NC(=O)C12CCN(Cc1cc(Cl)ccc1O)CC2`, the IC50 (Plasmodium falciparum [1]) was > 10000 nM.
Compound `CCN1C(=O)N(CCC(C)C)C2(CCN(Cc3ccc(OC)cc3OC)CC2)C1=O` has an IC50 (Plasmodium falciparum [1]) of 7600 nM.
For `CC(C)CCN1C(=O)N(CCCc2ccncc2)C(=O)C12CCN(Cc1cc(Cl)ccc1O)CC2`, the IC50 (Plasmodium falciparum [1]) was 610 nM.
In the case of `CCN1C(=O)N(CCC(C)C)C2(CCN(Cc3cc(-c4ccccc4)ccc3O)CC2)C1=O`, the IC50 (Plasmodium falciparum [1]) is reported as 290 nM and the IC50 (HepG2) is reported as > 50000 nM.
`CCN1C(=O)N(CCC(C)C)C2(CCN(Cc3cccc(OC)c3O)CC2)C1=O` gave an IC50 (Plasmodium falciparum [1]) of 6000 nM.
`CCN1C(=O)N(CCC(C)C)C2(CCN(Cc3ccc(O)c(Cl)c3)CC2)C1=O` gave an IC50 (Plasmodium falciparum [1]) of 2600 nM.
For `CCN1C(=O)N(CCC(C)C)C2(CCN(Cc3cccc(Cl)c3)CC2)C1=O`, the IC50 (Plasmodium falciparum [1]) was 14000 nM.
For `CCN1C(=O)N(Cc2ccccc2)C2(CCN(Cc3cc(Cl)ccc3O)CC2)C1=O`, the IC50 (Plasmodium falciparum [1]) was 560 nM.
With `CCN1C(=O)N(CCC(C)C)C2(CCN(Cc3cc(C)ccc3O)CC2)C1=O` the IC50 (Plasmodium falciparum [1]) was 880 nM.
For `CCN1C(=O)N(C2CCCC2)C2(CCN(Cc3cc(Cl)ccc3O)CC2)C1=O`, the IC50 (Plasmodium falciparum [1]) was 430 nM.
In the case of `CCN1C(=O)N(CCC(C)C)C2(CCN(Cc3cccc4cccnc34)CC2)C1=O`, the IC50 (Plasmodium falciparum [1]) is reported as > 10000 nM.
In the case of `CCN1C(=O)N(CCC(C)C)C2(CCN(Cc3cc(Cl)c(Cl)cc3O)CC2)C1=O`, the IC50 (Plasmodium falciparum [1]) is reported as 90 nM, the IC50 (HepG2) is reported as > 50000 nM and the selectivity ratio [2] is reported as > 500. The inhibition [3] was “inactive”, the inhibition [4] was “inactive” and the inhibition [5] was “inactive”. The inhibition (Plasmodium [6]) was “inactive” and the inhibition (Plasmodium [7]) was “inactive”.
In the case of `CCN1C(=O)N(Cc2ccc(OC)cc2)C2(CCN(Cc3cc(Cl)ccc3O)CC2)C1=O`, the IC50 (Plasmodium falciparum [1]) is reported as 560 nM.
With `CCN1C(=O)N(CCC(C)C)C2(CCN(Cc3cc(Cl)ccc3O)CC2)C1=O` the IC50 (Plasmodium falciparum [1]) was 220 nM, the IC50 (HepG2) was 37000 nM and the selectivity ratio [2] was > 100. The inhibition [3] was “inactive”, the inhibition [4] was “inactive” and the inhibition [5] was “inactive”. The inhibition (Plasmodium [6]) was “inactive”, the inhibition (Plasmodium [7]) was “inactive” and the IC50 (Plasmodium falciparum [8]) was 220 nM. It also gave a t1/2 (Liver) of 4 min, a t1/2 (Liver microsome [9]) of 3 min and a t1/2 (Liver microsome [10]) of 9 min. It also gave a half-life [11] of 16.8 min, a Vd (Rattus norvegicus [12]) of 3.7 L/kg and an F (Rattus norvegicus [13]) of 10%.
Compound `CC(C)CCN1C(=O)N(C(C)C)C(=O)C12CCN(Cc1cc(Cl)ccc1O)CC2` has an IC50 (Plasmodium falciparum [1]) of 110 nM.
For `CCN1C(=O)N(CCC(C)C)C2(CCN(Cc3cc(OC)ccc3O)CC2)C1=O`, the IC50 (Plasmodium falciparum [1]) was 560 nM.
For `CCN1C(=O)N(CCC(C)C)C2(CCN(CCCO)CC2)C1=O`, the IC50 (Plasmodium falciparum [1]) was > 10000 nM.
With `CCN1C(=O)N(CCC(C)C)C2(CCN(C(=O)c3ccccn3)CC2)C1=O` the IC50 (Plasmodium falciparum [1]) was > 10000 nM.
With `CCN1C(=O)N(CCC(C)C)C2(CCN(Cc3ccccn3)CC2)C1=O` the IC50 (Plasmodium falciparum [1]) was > 10000 nM.
With `CCN1C(=O)N(CCC(C)C)C2(CCN(Cc3ccc(Cl)cc3O)CC2)C1=O` the IC50 (Plasmodium falciparum [1]) was 2100 nM and the IC50 (HepG2) was > 50000 nM.
In the case of `CCN1C(=O)N(CCC(C)C)C2(CCN(Cc3c(O)cccc3Cl)CC2)C1=O`, the IC50 (Plasmodium falciparum [1]) is reported as 410 nM.
`CCN1C(=O)N(CCC(C)C)C2(CCN(Cc3cccc(OC)c3)CC2)C1=O` gave an IC50 (Plasmodium falciparum [1]) of 16000 nM.
In the case of `CCN1C(=O)N(CCC(C)C)C2(CCNCC2)C1=O`, the IC50 (Plasmodium falciparum [1]) is reported as > 10000 nM.
For `CCN1C(=O)NC2(CCN(Cc3cc(Cl)ccc3O)CC2)C1=O`, the IC50 (Plasmodium falciparum [1]) was > 10000 nM.
